# IDH1 mut inh: IDH1 R132H (human) inhibition. inhibition, % at 10 µM. O75874. 70,000 tested, 0.18% active. AID 624101. IDH1 R132H reductase, diaphorase/resazurin fluorescence, 60 min; in the data active = inhibition above about 34%;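 note: 0% = DMSO and 100% = no enzyme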
# Target sequence (O75874 whole entry R132H): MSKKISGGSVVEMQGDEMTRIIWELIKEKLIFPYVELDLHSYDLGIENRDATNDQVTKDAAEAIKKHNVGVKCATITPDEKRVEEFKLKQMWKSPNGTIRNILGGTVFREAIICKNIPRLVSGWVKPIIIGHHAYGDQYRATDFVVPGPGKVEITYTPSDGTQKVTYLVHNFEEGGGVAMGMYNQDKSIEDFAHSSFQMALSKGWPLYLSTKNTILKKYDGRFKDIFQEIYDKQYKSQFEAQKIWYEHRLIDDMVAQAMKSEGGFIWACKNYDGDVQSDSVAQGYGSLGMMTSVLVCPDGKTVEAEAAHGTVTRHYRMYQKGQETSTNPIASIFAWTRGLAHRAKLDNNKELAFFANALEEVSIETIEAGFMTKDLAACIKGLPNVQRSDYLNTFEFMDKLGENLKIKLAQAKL
# Pf Dd2 growth: P. falciparum Dd2 growth inhibition; AID 1159554; 94,000 tested, 2.3% active; activity change, % at 10 µM; SYBR Green, 72 h; hits give low values; in the data active = activity change below about -80%
# KDM4C inh: inhibitors of human demethylase GASC-1 KDM4C | Q9H3R0 | 96,000 tested, 0.15% active | AID 720574 | GST-KDM4C 2-372, H3K9me3 peptide, LANCE TR-FRET | inhibition, % at 12.5 µM;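 active = mean replicate inhibition above about 25%, with at least 55% of replicates also reaching it, limit read from the data, passing the limit was not always enough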
#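 material = GST-tagged GASC-1 (JMJD2C) catalytic fragment, aa 2-372 | amount = enzyme final amount 10 nM | medium = HEPES buffer, pH 7.5, plus ascorbate | also added = H3K9me3 peptide substrate, Fe(II), 2-oxoglutarate | dosing = single dose | times = 30 min demethylation and 1 h detection at room temperature | detection = LANCE TR-FRET | read-out basis = Fall in 671/618 emission ratio as inhibition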
# Tcruzi prolif: T. cruzi proliferation inhibition. inhibition, % at 8.34 µM. T. cruzi beta-gal in NIH3T3, GalScreen luminescence, 90 h. AID 624255. 77,000 tested, 5.9% active;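 active = mean inhibition above about 93%, with at least 55% of replicates each passing it, limit read from the data, passing the limit was not always enough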
# * = called active by the depositor; nt = no result shown; ! = a repeat was not active. Hits are enriched below; roughly 5.8% of the tested compounds scored in any of these assays.
SMILES,IDH1 mut inh,Pf Dd2 growth,KDM4C inh,Tcruzi prolif
C[C@@H]1CN([C@@H](C)CO)C(=O)c2cccc(NC(=O)Nc3ccc(F)cc3)c2O[C@H]1CN(C)Cc1ccc(C(=O)Nc2ccccc2N)cc1,nt,-82.4*,-0.6,nt
COC(=O)c1cc(Br)ccc1NC(=O)COc1ccc(Cl)cc1C,0.0,nt,nt,nt
CCC(=O)N1CC2(CCN(C(=O)Nc3ccccc3F)CC2)c2c([nH]c3cc(OC)ccc23)[C@H]1CO,nt,-90.3*,-2.2,nt
Cc1cccc(OCC(=O)Nc2ccccc2CO)c1C,-0.3,nt,nt,nt
COc1ccc(CN(C)C[C@H]2OCCCC[C@H](C)Oc3ccc(NC(=O)Nc4ccc(C(F)(F)F)cc4)cc3C(=O)N([C@H](C)CO)C[C@@H]2C)cc1,1.2,-36.7,-3.4,52.2
C[C@H]1CN([C@@H](C)CO)C(=O)c2cccc(NC(=O)Nc3ccccc3)c2O[C@@H]1CN(C)Cc1ccc(Cl)c(Cl)c1,-1.8,-28.2,0.1,10.9
C[C@H](CO)N1C[C@H](C)[C@@H](CN(C)Cc2ccccc2)Oc2cc(C#Cc3ccccn3)ccc2S1(=O)=O,-0.1,-12.3,-18.5,105.8
Cn1cnc(S(=O)(=O)N2CCCCN3[C@H](C2)[C@@H](c2ccc(C#CC4CC4)cc2)[C@@H]3CO)c1,nt,21.5,nt,53.1
C[C@@H]1CN([C@@H](C)CO)C(=O)c2cccc(NC(=O)CCCCCC(=O)Nc3ccccc3N)c2O[C@H]1CN(C)Cc1ccc(-c2ccccc2)cc1,0.3,-90.7*,-4.7,nt
O=C(C1CCCC1)N1CC2(C1)[C@@H](c1ccccc1)[C@H](CO)N2Cc1ccc(Cl)cc1,nt,-85.4*,1.3,nt
CC(C(=O)Nc1ccc(Cl)c(Cl)c1)N(c1ccccc1)S(C)(=O)=O (centres undefined),-0.2,nt,nt,nt
COc1ccc(-c2nnc(SCC(=O)NC(C)(C)C)n2-c2ccccc2)cc1,0.0,nt,nt,nt
C[C@@H]1CCCCO[C@H](CN(C)C(=O)NC2CCCCC2)[C@H](C)CN([C@H](C)CO)C(=O)c2cc(NS(=O)(=O)c3cccs3)ccc2O1,nt,-81.8*,-0.1,26.0
O=[N+]([O-])c1ccc(S(=O)(=O)NCCc2nc3ccccc3[nH]2)cc1,0.0,nt,nt,nt
C[C@@H]1CN([C@H](C)CO)C(=O)c2cccc(NC(=O)CCCCCC(=O)Nc3ccccc3N)c2O[C@H]1CN(C)Cc1ccccc1,-0.7,-88.2*,-3.9,nt
C[C@H](NC(=O)C[C@@H]1C[C@H]2c3cc(NC(=O)NC4CCCCC4)ccc3O[C@H]2[C@@H](CO)O1)c1ccccc1,0.1,1.7,32.1*,16.5
COc1cccc(NC(=O)N(C)C[C@H]2OCc3ccccc3-c3c(n(C)c4ccccc34)C(=O)N([C@@H](C)CO)C[C@@H]2C)c1,nt,-84.9*,-0.6,19.8
C[C@H](CO)N1C[C@H](C)[C@H](CN(C)Cc2ccc(-c3ccccc3)cc2)Oc2ccc(NC(=O)CCCCCC(=O)Nc3ccccc3N)cc2CC1=O,0.4,-83.3*,nt,35.9
COC(=O)c1ccc(CN2CC(=O)N3[C@H](CO)[C@@H](c4ccc(-c5ccccc5F)cc4)[C@H]3C2)cc1,nt,-83.2*,8.6,nt
O=C(CCCCCC(=O)N/N=C/c1ccc(Br)cc1)NO,0.8,nt,nt,nt
COc1ccc(S(=O)(=O)N(C)C[C@H]2OCCCC[C@H](C)Oc3ccc(NS(=O)(=O)c4ccc(C)cc4)cc3C(=O)N([C@@H](C)CO)C[C@H]2C)cc1,2.5,-82.3*,-3.6,81.6
Cc1noc(C)c1S(=O)(=O)N(C)C[C@@H]1OCCCC[C@H](C)Oc2ccc(NC(=O)C3CCCCC3)cc2C(=O)N([C@@H](C)CO)C[C@H]1C,-0.7,-82.8*,-0.2,-7.6
COc1ccc2c3c([nH]c2c1)[C@@H](CO)NCC31CCN(C(=O)Nc2ccc(F)cc2)CC1,nt,-17.2,0.3,nt
C[C@@H]1CN([C@@H](C)CO)C(=O)c2cccc(NC(=O)CCCCCC(=O)Nc3ccccc3N)c2O[C@@H]1CN(C)C(=O)Nc1cccc2ccccc12,nt,-88.1*,-0.5,nt
COc1cc(OC)cc(-c2nnc(SCC(=O)Nc3ccc(I)cc3)o2)c1,-0.3,nt,nt,nt
SMILES,IDH1 mut inh,Pf Dd2 growth,KDM4C inh,Tcruzi prolif
C[C@H](CO)N1C[C@H](C)[C@@H](CN(C)Cc2cccc(C(=O)Nc3ccccc3N)c2)OCc2ccccc2-c2c(n(C)c3ccccc23)C1=O,nt,-91.2*,6.7,nt
Cc1cccc(N(CC(=O)O)S(C)(=O)=O)c1C,0.4,nt,nt,nt
Cc1ccc(NC(=O)CSc2nnc(-c3cccnc3)n2-c2ccc(Br)cc2)cc1F,-0.2,nt,nt,nt
O=C(CCCCCC(=O)N/N=C/c1ccc(F)cc1)NO,0.1,nt,nt,nt
C[C@H]1CN([C@@H](C)CO)C(=O)c2c(c3ccccc3n2C)-c2ccccc2CO[C@@H]1CN(C)Cc1cccc(C(F)(F)F)c1,nt,-81.6*,-7.9,nt
CCn1c(SCc2nc3ccccc3c(=O)[nH]2)nnc1-c1ccc(Cl)cc1,-0.6,nt,nt,nt
Cc1ccc(NS(=O)(=O)c2ccc(NS(=O)(=O)c3ccc4c(c3)OCCO4)cc2)c(C)c1,0.1,nt,nt,nt
C[C@@H]1CN([C@H](C)CO)C(=O)c2cc(NC(=O)C3CCCCC3)ccc2O[C@@H](C)CCCCO[C@@H]1CN(C)S(=O)(=O)c1ccccc1,nt,-81.9*,0.5,59.3
C[C@@H]1CN([C@H](C)CO)C(=O)c2cc(NC(=O)CCCCCC(=O)Nc3ccccc3N)ccc2O[C@@H]1CN(C)Cc1ccc(Oc2ccccc2)cc1,nt,-60.2,11.4,nt
C[C@@H]1CCCCO[C@H](CN(C)Cc2ccc3c(c2)OCO3)[C@H](C)CN([C@H](C)CO)C(=O)c2cc(NS(=O)(=O)c3ccc(Cl)cc3)ccc2O1,-0.8,-82.8*!,1.8,81.0
C[C@@H]1CN([C@@H](C)CO)C(=O)c2c(c3ccccc3n2C)-c2ccccc2CO[C@@H]1CN(C)Cc1ccccc1C(F)(F)F,nt,-86.9*,-3.4,nt
C[C@@H]1CCCCO[C@H](CN(C)Cc2ccc(C(F)(F)F)cc2)[C@@H](C)CN([C@@H](C)CO)C(=O)c2cc(NC(=O)Cc3ccccc3)ccc2O1,nt,-89.0*,-0.8,5.9
COc1cccc(NC(=O)N(C)C[C@@H]2Oc3cc(-c4ccccc4OC)ccc3S(=O)(=O)N([C@H](C)CO)C[C@H]2C)c1,nt,-18.4,0.7,nt
C[C@@H]1CN([C@H](C)CO)C(=O)c2cc(NC(=O)Nc3ccccc3)ccc2O[C@@H](C)CCCCO[C@@H]1CN(C)Cc1ccccc1,1.5,-82.1*,-0.7,nt
